{"source": "ChEMBL document CHEMBL1124238", "about": "“Methotrexate analogues. 32. Chain extension, alpha-carboxyl deletion, and gamma-carboxyl replacement by sulfonate and phosphonate: effect on enzyme binding and cell-growth inhibition” (J Med Chem, 1988)", "key": {"[1]": {"tested_on": "Folylpolyglutamate synthase (Mus musculus)", "experiment": "Inhibition of Folyl-polyglutamate synthase from mouse liver", "design": "concentration or dose not given beside the values", "details": "concentration not given here"}, "[2]": {"molecular_target": "T1, Dihydrofolate reductase (Mus musculus, UniProt P00375)", "T1 sequence (P00375 whole entry)": "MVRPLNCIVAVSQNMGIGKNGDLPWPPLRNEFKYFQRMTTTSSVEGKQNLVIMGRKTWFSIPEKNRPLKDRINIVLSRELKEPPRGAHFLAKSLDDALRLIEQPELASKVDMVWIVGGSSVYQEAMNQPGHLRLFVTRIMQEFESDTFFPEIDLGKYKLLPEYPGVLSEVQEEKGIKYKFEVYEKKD", "experiment": "Inhibition of dihydrofolate reductase (DHFR) in mouse L1210 leukemia cells", "format": "cell-based"}, "[3]": {"species_on_record": "Mus musculus", "experiment": "(§1) Inhibition of Folyl-polyglutamate synthase from mouse liver", "details": "concentration not given here", "in_short": "(§2)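 Partially purified mouse liver enzyme, run at 37 °C for 1 h in Tris buffer pH 8.6 with 20 mM α-thioglycerol. The mixture held 1 mM [3H]-L-glutamic acid, 500 μM folic acid and 500 μM inhibitor. Activity is expressed as percent of untreated control. Ki,s comes from a slope replot of double-reciprocal 1/V versus 1/S plots, and was not determined where inhibition was below 30%.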"}, "[4]": {"experiment": "as §1", "in_short": "as §2"}, "[5]": {"tested_on": "L1210", "experiment": "Inhibition of cell growth against cultured L1210 leukemia cells in mouse", "format": "functional, cell-based"}, "[6]": {"tested_on": "L1210 ( R81)", "experiment": "(§3) Inhibition of cell growth against highly MTX- and AMT-resistant mutant L1210/R81", "format": "functional, cell-based", "details": "Mus musculus"}, "[7]": {"tested_on": "L1210", "experiment": "as §3", "format": "functional, cell-based", "details": "Mus musculus"}}}
{"smiles": "CN(Cc1cnc2nc(N)nc(N)c2n1)c1ccc(C(=O)NCS(=O)(=O)O)cc1", "values": [{"measurement": "inhibition", "setting": "[1]", "value": 19, "unit": "%"}]}
{"smiles": "Nc1nc(N)c2nc(CNc3ccc(C(=O)NC(CCCP(=O)(O)O)C(=O)O)cc3)cnc2n1", "note": "(stereo not given)", "values": [{"measurement": "IC50", "setting": "[2]", "value": 83, "unit": "nM"}, {"measurement": "inhibition", "setting": "[3]", "value": 52, "unit": "%"}, {"measurement": "Ki", "setting": "[4]", "value": 124000, "unit": "nM"}, {"measurement": "IC50", "setting": "[5]", "value": 120, "unit": "nM"}, {"measurement": "IC50", "setting": "[6]", "value": "> 460000", "unit": "nM"}]}
{"smiles": "Nc1nc(N)c2nc(CNc3ccc(C(=O)NC(CP(=O)(O)O)C(=O)O)cc3)cnc2n1", "note": "(stereo not given)", "values": [{"measurement": "IC50", "setting": "[2]", "value": 550, "unit": "nM"}, {"measurement": "inhibition", "setting": "[3]", "value": 22, "unit": "%"}, {"measurement": "Ki", "setting": "[4]", "value": 900000, "unit": "nM"}, {"measurement": "IC50", "setting": "[5]", "value": 250, "unit": "nM"}, {"measurement": "IC50", "setting": "[7]", "value": 390000, "unit": "nM"}]}
{"smiles": "CN(Cc1cnc2nc(N)nc(N)c2n1)c1ccc(C(=O)NCCP(=O)(O)O)cc1", "values": [{"measurement": "inhibition", "setting": "[1]", "value": 22, "unit": "%"}]}
{"smiles": "CN(Cc1cnc2nc(N)nc(N)c2n1)c1ccc(C(=O)NC(CCP(=O)(O)O)C(=O)O)cc1", "note": "(stereo not given)", "values": [{"measurement": "inhibition", "setting": "[1]", "value": 53, "unit": "%"}]}
{"smiles": "CN(Cc1cnc2nc(N)nc(N)c2n1)c1ccc(C(=O)NCCCS(=O)(=O)O)cc1", "values": [{"measurement": "inhibition", "setting": "[1]", "value": 18, "unit": "%"}]}
{"smiles": "CN(Cc1cnc2nc(N)nc(N)c2n1)c1ccc(C(=O)NCCS(=O)(=O)O)cc1", "values": [{"measurement": "inhibition", "setting": "[1]", "value": 22, "unit": "%"}]}
{"smiles": "Nc1nc(N)c2nc(CNc3ccc(C(=O)NC(CCS(=O)(=O)O)C(=O)O)cc3)cnc2n1", "note": "(stereo not given)", "values": [{"measurement": "inhibition", "setting": "[1]", "value": 77, "unit": "%"}]}
{"smiles": "CCOP(=O)(O)CCCNC(=O)c1ccc(N(C)Cc2cnc3nc(N)nc(N)c3n2)cc1", "values": [{"measurement": "inhibition", "setting": "[1]", "value": 9, "unit": "%"}]}
{"smiles": "Nc1nc(N)c2nc(CNc3ccc(C(=O)NC(CCP(=O)(O)O)C(=O)O)cc3)cnc2n1", "note": "(stereo not given)", "values": [{"measurement": "IC50", "setting": "[2]", "value": 63, "unit": "nM"}, {"measurement": "inhibition", "setting": "[3]", "value": 100, "unit": "%"}, {"measurement": "Ki", "setting": "[4]", "value": 8400, "unit": "nM"}, {"measurement": "IC50", "setting": "[5]", "value": 67, "unit": "nM"}, {"measurement": "IC50", "setting": "[6]", "value": 240000, "unit": "nM"}]}
{"smiles": "Nc1nc(N)c2nc(CNc3ccc(C(=O)NC(CCCCP(=O)(O)O)C(=O)O)cc3)cnc2n1", "note": "(stereo not given)", "values": [{"measurement": "IC50", "setting": "[2]", "value": 67, "unit": "nM"}, {"measurement": "inhibition", "setting": "[3]", "value": 44, "unit": "%"}, {"measurement": "Ki", "setting": "[4]", "value": 155000, "unit": "nM"}, {"measurement": "IC50", "setting": "[5]", "value": 130, "unit": "nM"}, {"measurement": "IC50", "setting": "[6]", "value": "> 280000", "unit": "nM"}]}
{"smiles": "CN(Cc1cnc2nc(N)nc(N)c2n1)c1ccc(C(=O)NCCCP(=O)(O)O)cc1", "values": [{"measurement": "inhibition", "setting": "[1]", "value": 16, "unit": "%"}]}
{"smiles": "CN(Cc1cnc2nc(N)nc(N)c2n1)c1ccc(C(=O)NC(CCS(=O)(=O)O)C(=O)O)cc1", "note": "(stereo not given)", "values": [{"measurement": "inhibition", "setting": "[1]", "value": 59, "unit": "%"}]}
{"smiles": "CN(Cc1cnc2nc(N)nc(N)c2n1)c1ccc(C(=O)NCCCCS(=O)(=O)O)cc1", "values": [{"measurement": "inhibition", "setting": "[1]", "value": 26, "unit": "%"}]}
